Data published in ChEMBL document CHEMBL1125369, “Synthesis, absolute configuration, stereoselectivity, and receptor selectivity of (alpha R, beta S)-alpha,beta-dimethylhistamine, a novel high potent histamine H3 receptor agonist” (J Med Chem, 1992).

Tests used:
[1] = Kinetic constant Km value of the enzyme; type: ADME
Summary of the method: (§1)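 Histamine N-methyltransferase purified from rat kidney. Increasing substrate concentrations incubated 1 h at 25 °C with unlabeled plus [³H]-S-adenosylmethionine (5 μM final). Stopped with perchloric acid (0.4 N final), then NaOH (1 N final). [³H]-τ-methylhistamine extracted into toluene-isoamyl alcohol (3 + 2) and counted by liquid scintillation.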

[2] = Kinetic constant Vmax value of the enzyme; type: ADME; summary of the method: as §1
[3] = target: Histamine H1 receptor (Cavia porcellus) (UniProt P31389); assay: Intrinsic activity against histamine H1 receptor in guinea pig ileum; type: tissue-based
Histamine H1 receptor (Cavia porcellus), sequence (P31389 whole entry): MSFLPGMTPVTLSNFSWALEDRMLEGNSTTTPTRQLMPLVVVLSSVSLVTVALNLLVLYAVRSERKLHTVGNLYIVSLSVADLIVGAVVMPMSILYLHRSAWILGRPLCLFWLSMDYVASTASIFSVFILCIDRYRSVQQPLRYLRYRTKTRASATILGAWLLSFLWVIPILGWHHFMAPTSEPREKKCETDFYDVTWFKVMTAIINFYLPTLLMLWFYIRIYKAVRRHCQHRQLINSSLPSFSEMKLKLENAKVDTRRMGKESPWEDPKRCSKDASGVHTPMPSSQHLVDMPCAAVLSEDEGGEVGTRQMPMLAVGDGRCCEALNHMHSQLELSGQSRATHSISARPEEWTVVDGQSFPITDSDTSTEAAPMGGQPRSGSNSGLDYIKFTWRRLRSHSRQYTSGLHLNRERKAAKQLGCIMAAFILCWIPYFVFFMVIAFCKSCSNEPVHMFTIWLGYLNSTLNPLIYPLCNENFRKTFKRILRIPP
Summary of the method: (§2)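 Male guinea pigs (350–500 g); 3 cm ileum pieces in Tyrode solution at 37 °C, gassed with O2 containing 5% CO2. Isotonic recording of contraction. A histamine standard curve is run first, with geometrically increasing bath concentrations up to maximal contraction. After washing, a cumulative concentration-response curve of the test agonist follows. Three or four experiments; EC50 as mean ± sem by the method of Sachs.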

Cavia porcellus [4] = organism: Cavia porcellus; assay: H1 agonistic activity by taking guinea pig ileum contraction; type: functional; summary of the method: as §2
Cavia porcellus [5] = organism: Cavia porcellus; assay: H2 agonistic activity by taking spontaneously beating guinea pig right atrium; type: functional, Cardiac atrium
Summary of the method: (§3)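 Right atrium from male guinea pigs (350–500 g), spontaneously beating, in McEvan's solution at 32.5 °C gassed with O2/5% CO2; 1 h equilibration. Beating rate recorded with a heart frequency meter. Cumulative histamine standard curve (10⁻⁷–10⁻⁵ M bath) run first; after washing, full curve of test agonist. One test per preparation, 3–4 experiments; EC50 mean ± sem (Sachs).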

Rattus norvegicus [6] = organism: Rattus norvegicus; assay: H3 agonistic activity against K+ induced histamine in slices of rat brain cortex.; type: functional
Summary of the method: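 Cortical slices (0.3 mm) from male Wistar rats (170–190 g), preloaded 30 min with [³H]-L-histidine (0.3 μM) and washed. Agonist added 5 min before depolarization; slices (2–3 mg protein) incubated 2 min at 37 °C with 2 or 30 mM KCl (final). Stopped by rapid centrifugation; [³H]histamine in tissue and medium quantified. 3–4 experiments; EC50 mean ± sem (Parker and Waud).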

[7] = target: Histamine H2 receptor (Cavia porcellus) (UniProt P47747); assay: Intrinsic activity against histamine H2 receptor in guinea pig right atrium; type: tissue-based; details: Cardiac atrium; summary of the method: as §3
Histamine H2 receptor (Cavia porcellus), sequence (P47747 whole entry): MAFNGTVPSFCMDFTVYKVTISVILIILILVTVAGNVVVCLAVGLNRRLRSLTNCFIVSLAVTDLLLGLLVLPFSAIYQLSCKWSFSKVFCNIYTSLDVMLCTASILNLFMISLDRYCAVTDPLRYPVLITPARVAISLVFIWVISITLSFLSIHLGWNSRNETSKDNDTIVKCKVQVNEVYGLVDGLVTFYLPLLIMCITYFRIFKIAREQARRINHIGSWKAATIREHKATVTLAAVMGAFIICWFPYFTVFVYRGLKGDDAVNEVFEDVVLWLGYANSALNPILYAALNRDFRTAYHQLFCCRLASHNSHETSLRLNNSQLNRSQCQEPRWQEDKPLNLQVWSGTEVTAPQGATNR

Rattus norvegicus [8] = organism: Rattus norvegicus; assay: In vitro H3 agonistic activity against K+ induced histamine in slices of rat brain cortex.
Cavia porcellus [9] = organism: Cavia porcellus; assay: In vitro H2 agonistic activity by taking spontaneously beating guinea pig right atrium; details: Cardiac atrium
Cavia porcellus [10] = organism: Cavia porcellus; assay: In vitro H1 agonistic activity by taking guinea pig ileum contraction
[11] = Cavia porcellus, Ileum, read-out: EC50
[12] = Cavia porcellus, Cardiac atrium, read-out: EC50

Compound	Intrinsic activity [3]	EC50 (Cavia porcellus [4]; [11]) [µM]	EC50 (Cavia porcellus [5]; [12]) [µM]	EC50 (Rattus norvegicus [6]; Rattus norvegicus) [µM]	Intrinsic activity [7]	EC50 (Cavia porcellus [4])	EC50 (Cavia porcellus [5])	also measured
Br.Br.C[C@H](N)[C@H](C)c1c[nH]cn1	0.56	420	410	0.0034	0.86	–	–	Km [1]: 2.8 µM; Vmax [2]: 1.7 nM/h/mg
CC(N)C(C)c1c[nH]cn1 (stereo unspecified)	0.94	180	940	0.012	0.66	–	–	–
NCCc1c[nH]cn1 [HISTAMINE]	1	–	–	–	1	–	–	EC50 (Rattus norvegicus [8]): […]; EC50 (Cavia porcellus [9]): 1 µM; EC50 (Cavia porcellus [10]): 0.14 µM
Br.Br.C[C@@H](N)[C@@H](C)c1c[nH]cn1	–	–	–	0.35	–	Not Active	Not Active	–
C[C@H](N)[C@@H](C)c1c[nH]cn1 (relative stereo)	–	–	–	0.0062	–	Not Active	Not Active	–
C[C@@H](N)[C@@H](C)c1c[nH]cn1 (relative stereo)	–	–	–	–	–	Not Active	Not Active	EC50 (Rattus norvegicus [6]): 0.19 µM
